TPT1 inhibitor – blocks Candida albicans tRNA 2'-phosphotransferase | recombinant caTPT1, FP RNA substrate dephosphorylation | 300,000 tested, 0.81% active | inhibition, % at 5 µM;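 active = inhibition above the mean of all tested compounds plus 3 SD, set per screening campaign, cut at about 24% in these data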
Rpn11 block – Rpn11 (human) deubiquitinase inhibition. 360,000 tested, 0.59% active. human 26S proteasome, Ub4-pepOG fluorescence polarization; 20S core pre-blocked with epoxomicin. inhibition, % at 20 µM;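 active = inhibition at 20 µM, scaled to each plate's controls, above about 33%, limit read from the data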
Target sequence (O00487 whole entry, looked up): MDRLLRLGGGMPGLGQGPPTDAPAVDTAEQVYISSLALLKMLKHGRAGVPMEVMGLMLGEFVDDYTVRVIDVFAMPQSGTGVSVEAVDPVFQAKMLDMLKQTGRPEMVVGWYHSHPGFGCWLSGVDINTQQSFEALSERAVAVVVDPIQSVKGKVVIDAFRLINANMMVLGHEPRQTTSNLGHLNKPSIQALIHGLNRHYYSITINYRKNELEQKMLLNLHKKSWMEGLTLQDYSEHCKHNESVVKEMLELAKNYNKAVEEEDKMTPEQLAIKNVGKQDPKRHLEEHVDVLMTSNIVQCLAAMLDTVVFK
Rin1 Abl inh – human Rin1-Abl interaction inhibition | TR-FRET Rin1/Abl binding, biochemical | inhibition, % at 7.35 µM | P00519+Q13671 | 360,000 tested, 0.4% active; in the data active = inhibition above about 5%, passing the limit was not always enough
HNF4A DNA FP – change in binding of human HNF4 alpha to DNA; P41235; HNF4a-FITC DNA binding, fluorescence polarization, 1 h; activity change, % at 10 µM; 360,000 tested, 0.3% active; AID 1224865; in the data active = activity change above about 30%, passing the limit was not always enough
Neddyl block – inhibitors of human cullin neddylation; TR-FRET cullin neddylation, biochemical; inhibition, % at 25 µM; 360,000 tested, 0.58% active; AID 651699; in the data active = inhibition above about 36%
CSN deneddyl inh – CSN deneddylation inhibition. inhibition, % at 12.5 µM. Purified CSN, SCF-Nedd8-OG deneddylation, fluorescence polarization. 360,000 tested, 0.38% active;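 active = pattern-corrected inhibition above about 35%, with an unprinted fluorescence ratio check between 0.5 and 1.5, limit read from the data, passing the limit was not always enough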
Target sequence (Q92905 whole entry, looked up, one chain of several): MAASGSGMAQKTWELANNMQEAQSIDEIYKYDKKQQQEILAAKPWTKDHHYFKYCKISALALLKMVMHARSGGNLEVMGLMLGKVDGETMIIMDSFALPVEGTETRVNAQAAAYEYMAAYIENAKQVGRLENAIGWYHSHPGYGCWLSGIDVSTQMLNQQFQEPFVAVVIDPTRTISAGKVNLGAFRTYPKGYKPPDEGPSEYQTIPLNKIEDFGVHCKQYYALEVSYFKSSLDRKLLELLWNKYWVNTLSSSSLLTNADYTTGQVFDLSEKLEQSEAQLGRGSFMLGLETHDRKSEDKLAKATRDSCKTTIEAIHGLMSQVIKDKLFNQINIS
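Material: purified human Csn5 enzyme expressed in HEK293T cells / Medium: Tris buffer pH 7.5, NaCl, DTT, Tween-20, trehalose, ovalbumin / Compound dosing: 12.5 µM single point / Schedule: 90 min incubation of compound, enzyme and substrate at room temperature / Signal: fluorescence polarization of the substrate / Control set: no-enzyme wells high, enzyme-with-substrate wells low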
Each line names hits and unclear results; the compound was inactive in the other large screens. Only some compounds are listed: those with a hit (about 2.4% of all), similar ones and a draw of the others.

Cc1ccc(C(=O)NC(=S)Nc2ccc(-c3ccc(CO)o3)cc2)cc1	none
COCCn1c(SCc2ccc(C(=O)OC)o2)nnc1-c1c[nH]c2ccccc12	Rin1 Abl inh 11
O=C(NC(=S)Nc1ccc(-c2ccc(CO)o2)cc1)c1cccs1	CSN deneddyl inh 40
O=c1oc2ccccc2n1CCn1c2ccccc2c2nc3ccccc3nc21	CSN deneddyl inh 52 (not shown: Neddyl block)
Cc1ccc(S(=O)(=O)c2c(N)n(CCCO)c3nc4ccccc4nc23)cc1	CSN deneddyl inh 40.7 (not shown: Neddyl block)
Oc1ccc(Br)cc1C=Nc1ccc2c3c(cccc13)CC2	Neddyl block 43.3 (not shown: Rpn11 block)
O=C(CN1CCCC1)Nc1ccc(Br)cc1[N+](=O)[O-]	none
O=C(O)C(Cc1c[nH]c2ccccc12)N1C(=O)c2ccccc2C1=O (configuration not stated)	none
CCOc1ccc(C(C)C)cc1S(=O)(=O)n1ccnc1C	CSN deneddyl inh 73
CCOc1ccc(OCC)c(S(=O)(=O)n2ccnc2C)c1	HNF4A DNA FP 48
O=C(O)c1ccc2c(=O)n3c(nc2c1)/C(=C/c1cccc(Cl)c1Cl)CC3	Neddyl block 52
CC(Oc1ccc(Cl)cc1)C(=O)NCC1CCCO1 (configuration not stated)	none
CCCCn1c(NC(=O)c2ccco2)c(S(=O)(=O)c2ccc(C)cc2)c2nc3ccccc3nc21	HNF4A DNA FP 68.1, CSN deneddyl inh 54.1 (not shown: TPT1 inhibitor, Rpn11 block, Neddyl block)
COc1ccc(N2CCN(C(=O)COCC(=O)O)CC2)cc1	none
COc1cc(NC(=O)c2cc(-c3ccccc3)on2)cc(OC)c1OC	none
Cc1cccn2c(=O)c(C(=O)NCCCN3CC(C)CC(C)C3)c(O)nc12 (configuration not stated)	none
Cc1ccc(S(=O)(=O)/N=C2/NC(=O)/C(=C/c3cccnc3)S2)cc1	none
Cc1occc(=O)c1OC(=O)Nc1ccc(Cl)c(Cl)c1	Rpn11 block 42
COc1cccc2[nH]c3c(N4CCCCC4)ncnc3c12	Neddyl block 45
Cc1ccc(S(=O)(=O)N(C)C)cc1NC(=O)COC(=O)COc1ccc2c(c1)CCC2	none
CCOC(=O)c1ccc(NC(=S)N(CCN2CCCCCC2)Cc2cccs2)cc1	none
CCOC(=O)C1CCN(C(=O)COC(=O)CNC(=O)c2ccc(C(C)(C)C)cc2)CC1	none (no result: TPT1 inhibitor)
CCc1ccc2nc(N3C(=O)C(O)=C(C(=O)c4ccco4)C3c3cccs3)sc2c1 (configuration not stated)	Rpn11 block 57
Cn1nnnc1Sc1ncnc2scc(-c3ccc(F)cc3)c12	Rpn11 block 49.0
CCOC(=O)c1ccc(-n2c(CCC(=O)O)ccc2-c2ccc(F)cc2)cc1	CSN deneddyl inh 42.1
CCN(CC)c1ccc(/C=N/NC(=O)c2cccc(N3CCCC3=O)c2)cc1	Neddyl block 57.5
Cc1c(N2C(=O)/C(=C/c3ccccc3)SC2=S)c(=O)n(-c2ccccc2)n1C	none
O=C(N/N=C\c1cn(-c2ccccc2)nc1-c1ccccc1)c1ccc2c(c1)OCO2	none
Cn1cccc1C(=O)NC(=O)COC(=O)CCNS(=O)(=O)c1ccc(Cl)cc1	none (no result: TPT1 inhibitor)
CCOC(=O)[C@]12CCC=C1N(Cc1ccc(Cl)cc1Cl)C(=O)[C@H](CC(=O)NCCCN1CCCC1=O)C2	none (no result: TPT1 inhibitor, Rpn11 block, Rin1 Abl inh)
CCN1/C(=C/c2ccc3ccccc3[n+]2CC)C=Cc2ccccc21	HNF4A DNA FP 44
O=C(Nc1ccc2nsnc2c1)c1cccs1	none
CC(C)NC(=O)NC(=O)COC(=O)c1ccc(S(=O)(=O)Nc2ccccc2)cc1	none
CCOC(=O)Cn1nc(/C=C/c2ccc(C)cc2)ccc1=O	none (not shown: Neddyl block)
Cc1ccc(Nc2nc(N)nc(CSc3nnnn3-c3ccccc3)n2)cc1	CSN deneddyl inh 41
Cc1ccc2nc(-c3ccc4c(c3)OCCO4)cc(C(=O)O)c2c1	Neddyl block 38.3
O=C(NC1CCCCC1)C(c1ccccc1F)n1c(=O)c(-c2ccco2)nc2ccccc21 (configuration not stated)	HNF4A DNA FP 34.4 (no result: TPT1 inhibitor, Rpn11 block, Rin1 Abl inh)
CCCCn1cc(SCC(=O)O)c2ccccc21	CSN deneddyl inh 59
O=C(NC1CCCC1)c1cnn2c(C(F)(F)F)cc(-c3ccc4c(c3)OCO4)nc12	HNF4A DNA FP 70.4 (not shown: Rpn11 block)
CCN(CC(=O)NCc1cccs1)C(=O)/C=C/c1cccc(OC)c1OC	Neddyl block 45.6
O=C(NCc1ccccc1)C(c1cc2ccccc2o1)n1c(=O)c(-c2ccco2)nc2ccccc21 (configuration not stated)	HNF4A DNA FP 36.6 (no result: TPT1 inhibitor, Rpn11 block, Rin1 Abl inh)
O=P(COc1ccccc1)(c1ccccc1)c1ccccc1	none
Cc1cc(N2CCN(C)CC2)nc2ccc(NC(=S)N3CCCCC3)cc12	none (no result: TPT1 inhibitor)
CCCCCCCCC[n+]1cccc2c3ccccc3ccc21	none (not shown: Neddyl block)
O=S(=O)(c1ccccc1)N1N=C(c2ccccc2)CC1c1ccco1 (configuration not stated)	none (no result: Rpn11 block, Rin1 Abl inh, HNF4A DNA FP, Neddyl block, CSN deneddyl inh)
COc1ccc2oc(C(=O)OCC(=O)N(C)CC(=O)Nc3ccc(F)cc3)c(C)c2c1	Neddyl block 47
COc1ccc(-c2cc(=O)oc3c(C)c(OCC(=O)Nc4cccnc4)ccc23)cc1	CSN deneddyl inh 89.6
CC(=O)C1=C(C)NC(=O)CC1c1ccc(F)cc1 (configuration not stated)	none
O=C(C1CCN(S(=O)(=O)Cc2ccccc2)CC1)N1CCN(c2ncccn2)CC1	CSN deneddyl inh 101.0
CCN(CC)C(=O)CSc1nc(-c2ccco2)cc(C(F)(F)F)c1C#N	none
O=C1CCCC2=C1C(c1ccc(O)c(O)c1)Nc1ccc3ccccc3c12 (configuration not stated)	none
COc1ccc(C(C)(C)C)cc1NC(=O)Cn1cnnn1	none
CC(C)n1ncc2c(C(=O)NCCc3ccc(F)cc3)cc(C3CC3)nc21	Neddyl block 59 (not shown: TPT1 inhibitor)
COc1ccc(-c2cc(C(=O)N3CCCCCC3)c3ccccc3n2)c(OC)c1	Neddyl block 42
Nc1ncnc2c1ncn2[C@@H]1O[C@H](CNS(=O)(=O)C2CC2)[C@@H](O)[C@H]1O	none (no result: TPT1 inhibitor)
CC(=O)c1ccc(N2CCN(C(=O)C3CCN(S(=O)(=O)c4ccc(F)cc4)CC3)CC2)cc1	none (no result: TPT1 inhibitor)
Cc1cc(-c2nnc(CCC(=O)N(C)Cc3cccc4ccccc34)o2)no1	none
